Activity calls are given as the source filed them. The rule behind the calls is not given here.
Columns and labels:
[1] = system: Human immunodeficiency virus 1; assay: Antiviral activity against HIV 1 NL4-3 infected in human MT4 cells assessed as inhibition of replication treated 48 hrs post infection and measured on day 4 post infection by ELISA; type: functional; conditions: Human immunodeficiency virus 1, NL4-3, MT4
[2] = Half-life in Sprague-Dawley rat plasma at 0.05 mM measured up to 24 hrs by LCMS analysis; type: ADME, cell-free; conditions: 50 µM
How it was run: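 Sprague Dawley rat plasma (sodium heparin) prewarmed 10 min at 37 °C. Compound added from 5 mM DMSO stock to a final 0.05 mM. Samples taken at 0, 0.5, 1, 2, 4, 6, 10 and 24 h, deproteinized with 2 volumes MeOH, centrifuged and filtered. Analysis by LCMS (C18, isocratic, ESI). Mean of three independent experiments.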

MT4 = assay: Cytotoxicity against human MT4 cells measured after 3 days by CytoTox-Glo assay; type: cell-based; conditions: mt4, 72 h
How it was run: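 MT4 cells cultured with a range of compound concentrations for 3 days. Viability by CytoTox-Glo, run per the manufacturer's protocol. CC50 is the concentration causing a 50% drop in viability.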

[3] = Agonist activity at Protein kinase C in human MT4 cells infected with HIV-1 NL4-3 assessed as inhibition of viral replication measured on day 3 post-infection by Nano-Glo luciferase assay
Protein kinase C (PKC) = assay: Agonist activity at Protein kinase C in human U1 cells infected with HIV-1 NL4-3 assessed as induction of HIV-1 p24 production after 72 hrs by ELISA; type: cell-based
How it was run: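 Latency model: U1 cells (2 × 10^5 cells/mL) incubated with a range of compound concentrations at 37 °C for 72 h. p24 in the supernatant measured by ELISA. EC50 is the concentration giving 50% of maximal p24 induction, from nonlinear regression.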

[4] = target: Protein kinase C beta type (Homo sapiens) (UniProt P05771); assay: Agonist activity at Protein kinase C beta in human MT4 cells infected with HIV-1 NL4-3 assessed as inhibition of viral replication at 0.6 nM measured on day 3 post-infection by Nano-Glo luciferase assay relative to control; type: cell-based
How it was run: (§1)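 Multicycle replication: MT4 cells (1 × 10^5 cells/mL) infected with HIV-1 NL4-3 NanoLuc-sec, 50 TCID50/well, with 0.6 nM or 2 nM PKC agonist, with or without enzastaurin at 0, 1/3 or 1 μM. Supernatant luciferase (Nano-Glo) read on day 3 post infection. Replication expressed relative to the no-compound control (100%). Duplicate assay.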

[5] = target: Protein kinase C beta type (Homo sapiens) (UniProt P05771); assay: Agonist activity at Protein kinase C beta in human MT4 cells infected with HIV-1 NL4-3 assessed as inhibition of viral replication at 0.6 nM measured on day 3 post-infection in presence of PKCbeta antagonist enzastaurin by Nano-Glo luciferase assay; type: cell-based; how it was run: as §1
[6] = target: Protein kinase C beta type (Homo sapiens) (UniProt P05771); assay: Agonist activity at Protein kinase C beta in human MT4 cells infected with HIV-1 NL4-3 assessed as inhibition of viral replication at 2 nM measured on day 3 post-infection in presence of PKCbeta antagonist enzastaurin by Nano-Glo luciferase assay; type: cell-based; how it was run: as §1

Sequence of Protein kinase C beta type (Homo sapiens) (P05771 2-671 limits assumed): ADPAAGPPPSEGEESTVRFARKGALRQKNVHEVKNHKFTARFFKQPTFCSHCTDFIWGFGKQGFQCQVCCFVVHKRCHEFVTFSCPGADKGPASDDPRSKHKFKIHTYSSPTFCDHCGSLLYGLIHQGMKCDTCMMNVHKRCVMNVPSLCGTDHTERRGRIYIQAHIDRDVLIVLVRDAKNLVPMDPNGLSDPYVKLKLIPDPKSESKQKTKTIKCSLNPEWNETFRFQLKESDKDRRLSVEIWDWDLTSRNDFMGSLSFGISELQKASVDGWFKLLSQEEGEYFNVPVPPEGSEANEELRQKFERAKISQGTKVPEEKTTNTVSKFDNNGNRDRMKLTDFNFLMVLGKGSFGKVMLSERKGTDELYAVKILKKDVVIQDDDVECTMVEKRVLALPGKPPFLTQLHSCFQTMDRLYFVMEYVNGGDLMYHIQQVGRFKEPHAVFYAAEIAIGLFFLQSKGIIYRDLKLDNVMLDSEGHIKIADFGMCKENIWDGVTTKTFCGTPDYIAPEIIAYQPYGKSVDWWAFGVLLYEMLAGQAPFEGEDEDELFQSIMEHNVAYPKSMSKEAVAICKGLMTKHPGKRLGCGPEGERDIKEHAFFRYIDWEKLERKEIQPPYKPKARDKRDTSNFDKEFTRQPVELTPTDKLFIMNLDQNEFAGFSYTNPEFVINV

| SMILES | CC50 (MT4) | IC50 [3] | other results |
| --- | --- | --- | --- |
| C=C(C)[C@]12C[C@@H](COC(C)=O)[C@@]34OC5(O[C@@H]1[C@@H]3[C@@H]1O[C@]1(CO)[C@@H](O)[C@@]1(O)[C@H]4[C@H]([C@H](C)[C@@H]1OC(=O)c1ccccc1)[C@H](C)CCCCCC[C@H]5O)O2 | – | – | IC90 [1]: 0.4 nM |
| C=C(C)[C@]12C[C@@H](COC(=O)c3ccccc3)[C@@]34OC5(O[C@@H]1[C@@H]3[C@@H]1O[C@]1(CO)[C@@H](O)[C@@]1(O)[C@H]4[C@H]([C@H](C)[C@@H]1OC(=O)c1ccc3ccccc3c1)[C@H](C)CCCCCC[C@H]5O)O2 | > 1 nM | 0.15 nM | t1/2 [2]: 26.17 h |
| C=C(C)[C@]12C[C@@H](COC(=O)c3ccccc3)[C@@]34OC5(O[C@@H]1[C@@H]3[C@@H]1O[C@]1(CO)[C@@H](O)[C@@]1(O)[C@H]4[C@H]([C@H](C)[C@@H]1OC(=O)c1ccccc1)[C@H](C)CCCCCC[C@H]5O)O2 | > 1 nM | 0.13 nM | EC50 (Protein kinase C (PKC)): 0.19 nM; inhibition [4]: 90%; Activity [5]: inactive; t1/2 [2]: 21.77 h |
| C=C(C)[C@]12C[C@@H](COC(=O)c3ccccc3)[C@@]34OC5(O[C@@H]1[C@@H]3[C@@H]1O[C@]1(CO)C(=O)[C@@]1(O)[C@H]4[C@H]([C@H](C)[C@@H]1OC(=O)c1ccccc1)[C@H](C)CCCCCC[C@H]5O)O2 | > 1 nM | > 1 nM | EC50 (Protein kinase C (PKC)): > 3.9 nM |
| C=C(C)[C@]12C[C@@H](COC(=O)c3ccccc3)[C@@]34OC5(O[C@@H]1[C@@H]3[C@@H]1O[C@]1(CO)[C@@H](O)[C@@]1(O)[C@H]4[C@H]([C@H](C)[C@@H]1OC(=O)c1ccccc1)[C@H](C)CCCCCCC5=O)O2 | > 1 nM | 0.14 nM | EC50 (Protein kinase C (PKC)): 0.6 nM; t1/2 [2]: 21.65 h |
| C=C(C)[C@]12C[C@@H](COC(=O)c3ccccc3)[C@@]34OC5(O[C@@H]1[C@@H]3[C@@H]1O[C@]1(CO)[C@@H](O)[C@@]1(O)[C@H]4[C@H]([C@H](C)[C@@H]1OC(=O)c1ccccc1)[C@H](C)CCCCCC[C@H]5OC(=O)/C(C)=C/C)O2 | > 1 nM | > 1 nM | – |
| C=C(C)[C@]12C[C@@H](COC(=O)c3ccccc3)[C@@]34OC5(O[C@@H]1[C@@H]3[C@@H]1O[C@]1(CO)[C@@H](O)[C@@]1(O)[C@H]4[C@H]([C@H](C)[C@@H]1OC(=O)c1ccncc1)[C@H](C)CCCCCC[C@H]5O)O2 | > 1 nM | 0.36 nM | EC50 (Protein kinase C (PKC)): 0.55 nM; Activity [6]: inactive |
| C=C(C)[C@]12C[C@@H](COC(=O)c3ccccc3)[C@@]34OC5(O[C@@H]1[C@@H]3[C@@H]1O[C@]1(CO)[C@@H](O)[C@@]1(O)[C@H]4[C@H]([C@H](C)[C@@H]1OC(=O)c1ccccc1)[C@H](C)CCCCCC[C@H]5OC(=O)c1ccc(OC)cc1)O2 | > 1 nM | > 1 nM | – |
| C=C(C)[C@]12C[C@@H](COC(=O)c3ccccc3)[C@@]34OC5(O[C@@H]1[C@@H]3[C@@H]1O[C@]1(COC(=O)C1(C)COC(C)(C)OC1)[C@@H](O)[C@@]1(O)[C@H]4[C@H]([C@H](C)[C@@H]1OC(=O)c1ccccc1)[C@H](C)CCCCCC[C@H]5O)O2 | > 1 nM | > 1 nM | – |
| C=C(C)[C@]12C[C@@H](COC(=O)c3ccccc3)[C@@]34OC5(O[C@@H]1[C@@H]3[C@@H]1O[C@]1(COC(=O)[C@@]13CC[C@@](C)(C(=O)O1)C3(C)C)[C@@H](O)[C@@]1(O)[C@H]4[C@H]([C@H](C)[C@@H]1OC(=O)c1ccccc1)[C@H](C)CCCCCC[C@H]5O)O2 | > 1 nM | > 1 nM | – |
| C=C(C)[C@]12C[C@@H](COC(=O)c3ccccc3)[C@@]34OC5(O[C@@H]1[C@@H]3[C@@H]1O[C@]1(CO)[C@@H](O)[C@@]1(O)[C@H]4[C@H]([C@H](C)[C@@H]1OC(=O)c1ccc(OC)cc1)[C@H](C)CCCCCC[C@H]5O)O2 | > 1 nM | 0.17 nM | – |
| C=C(C)[C@]12C[C@@H](COC(=O)c3ccccc3)[C@@]34OC5(O[C@@H]1[C@@H]3[C@@H]1O[C@]1(COC(=O)C(C)(C)CC(=O)O)[C@@H](O)[C@@]1(O)[C@H]4[C@H]([C@H](C)[C@@H]1OC(=O)c1ccccc1)[C@H](C)CCCCCC[C@H]5O)O2 | > 1 nM | > 1 nM | – |
| C=C(C)[C@]12C[C@@H](COC(=O)c3ccccc3)[C@@]34OC5(O[C@@H]1[C@@H]3[C@@H]1O[C@]1(COC(C)=O)[C@@H](O)[C@@]1(O)[C@H]4[C@H]([C@H](C)[C@@H]1OC(=O)c1ccccc1)[C@H](C)CCCCCC[C@H]5O)O2 | > 1 nM | > 1 nM | – |
| C=C(C)[C@]12C[C@@H](CO)[C@@]34OC5(O[C@@H]1[C@@H]3[C@@H]1O[C@]1(CO)[C@@H](O)[C@@]1(O)[C@H]4[C@H]([C@H](C)[C@@H]1O)[C@H](C)CCCCCC[C@H]5O)O2 | > 1 nM | > 1 nM | – |
| C=C(C)[C@]12C[C@@H](COC(=O)c3ccccc3)[C@@]34OC5(O[C@@H]1[C@@H]3[C@@H]1O[C@]1(CO)[C@@H](O)[C@@]1(O)[C@H]4[C@H]([C@H](C)[C@@H]1OC(=O)c1ccccc1)[C@H](C)CCCCCC[C@H]5OC(=O)c1ccccc1)O2 | > 1 nM | > 1 nM | – |
| C=C(C)[C@]12C[C@@H](COC(=O)c3ccccc3)[C@@]34OC5(O[C@@H]1[C@@H]3[C@@H]1O[C@]1(COC(=O)c1ccccc1)[C@@H](O)[C@@]1(O)[C@H]4[C@H]([C@H](C)[C@@H]1OC(=O)c1ccccc1)[C@H](C)CCCCCC[C@H]5O)O2 | > 1 nM | > 1 nM | – |
| C=C(C)[C@]12C[C@@H](COC(=O)c3ccccc3)[C@@]34OC5(O[C@@H]1[C@@H]3[C@@H]1O[C@]1(CO)[C@@H](OC(C)=O)[C@@]1(O)[C@H]4[C@H]([C@H](C)[C@@H]1OC(=O)c1ccccc1)[C@H](C)CCCCCC[C@H]5O)O2 | > 1 nM | > 1 nM | – |
| C=C(C)[C@]12C[C@@H](COC(=O)c3ccccc3)[C@@]34OC5(O[C@@H]1[C@@H]3[C@@H]1O[C@]1(COC(=O)CCC(=O)O)[C@@H](O)[C@@]1(O)[C@H]4[C@H]([C@H](C)[C@@H]1OC(=O)c1ccccc1)[C@H](C)CCCCCC[C@H]5O)O2 | > 1 nM | > 1 nM | – |
| CC(C)[C@]12C[C@@H](COC(=O)c3ccccc3)[C@@]34OC5(O[C@@H]1[C@@H]3[C@@H]1O[C@]1(CO)[C@@H](O)[C@@]1(O)[C@H]4[C@H]([C@H](C)[C@@H]1OC(=O)c1ccccc1)[C@H](C)CCCCCC[C@H]5O)O2 | > 1 nM | 0.18 nM | – |
| C=C(C)[C@]12C[C@@H](COC(=O)c3ccccc3)[C@@]34OC5(O[C@@H]1[C@@H]3[C@@H]1O[C@]1(CO)[C@@H](O)[C@@]1(O)[C@H]4[C@H]([C@H](C)[C@@H]1OC(=O)c1ccccc1)[C@H](C)CCCCCC[C@H]5OC(=O)c1ccc3ccccc3c1)O2 | > 1 nM | > 1 nM | – |
